# Results taken from publication PMC7704867 (Biochimica et biophysica acta. Biomembranes, 2020).
# Ends that are not written are not given here. Peptide text beside a SMILES is read from it. * marks the point of attachment. DOTA = O=C(O)CN1CCN(CC(=O)O)CCN(CC(=O)*)CCN(CC(=O)O)CC1
# Experiments:
# [1] = target: 15N-S100A10-AnxA2Nter fusion protein (Homo sapiens, UniProt P60903); format: binding
# [2] = target: Ac-^15N-F454G458G461-SW; experiment: NMR titration
# [3] = system: AnxA2; format: binding, human; details: 60 μM peptide, up to molar ratio 1:1, 1H-15N HSQC, 25°C, pH 5.5
# How it was run: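 Recombinant human AnxA2 (C-terminal thrombin site and His tag, expressed in E. coli C41(DE3)) titrated up to 1:1 molar ratio into uniformly 15N-labelled 12-residue CEACAM1-SF peptide (Trx-SMT3 fusion grown in M9/15NH4Cl, Ulp1-cleaved, HPLC-purified) at 60 μM. Buffer: 50 mM NaAc-d3, 2 mM DTT, 5% D2O. 1H-15N HSQC at 700 MHz with cryoprobe; chemical shift perturbations monitored.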
# [4] = target: S100A10-AnxA2Nter fusion protein [S100A10(1–92)-ENLYFQGD linker-AnxA2 peptide (1–13)]; experiment: NMR titration
Molecule,Kd [1] [µM],Kd [4] [µM],other results
CC(=O)N[C@@H](CS)C(=O)N[C@@H](Cc1ccccc1)C(=O)N[C@@H](CC(C)C)C(=O)N[C@@H](Cc1c[nH]cn1)C(=O)N[C@@H](Cc1ccccc1)C(=O)NCC(=O)N[C@@H](CCCCN)C(=O)N[C@H](C(=O)NCC(=O)N[C@@H](CCC(=O)O)C(=O)N[C@@H](CO)C(=O)NCC(=O)N1CCC[C@H]1C(=O)N[C@@H](CC(C)C)C(=O)N[C@@H](CCC(N)=O)C(=O)O)[C@@H](C)O [Ac-SW-S/E] (Ac-CFLHFGKTGESGPLQ-OH),1580 ± 200,–,–
CC(=O)N[C@@H](CS)C(=O)N[C@@H](Cc1ccccc1)C(=O)N[C@@H](CC(C)C)C(=O)N[C@@H](Cc1c[nH]cn1)C(=O)N[C@@H](Cc1ccccc1)C(=O)NCC(=O)N[C@@H](CCCCN)C(=O)N[C@@H](CCC(=O)O)C(=O)NCC(=O)N[C@@H](CO)C(=O)N[C@@H](CO)C(=O)NCC(=O)N1CCC[C@H]1C(=O)N[C@@H](CC(C)C)C(=O)N[C@@H](CCC(N)=O)C(=O)O [Ac-SW-T/E] (Ac-CFLHFGKEGSSGPLQ-OH),2330 ± 390,–,–
CC(=O)N[C@@H](CS)C(=O)N[C@@H](Cc1ccccc1)C(=O)N[C@@H](CC(C)C)C(=O)N[C@@H](Cc1c[nH]cn1)C(=O)N[C@@H](Cc1ccccc1)C(=O)NCC(=O)N[C@@H](CCCCN)C(=O)N[C@H](C(=O)NCC(=O)N[C@@H](CO)C(=O)N[C@@H](CO)C(=O)NCC(=O)N1CCC[C@H]1C(=O)N[C@@H](CC(C)C)C(=O)N[C@@H](CCC(N)=O)C(=O)O)[C@@H](C)O [Ac-SW] (Ac-CFLHFGKTGSSGPLQ-OH),880 ± 100,–,–
CC(=O)N[C@@H](CS)C(=O)N[C@@H](Cc1ccccc1)C(=O)N[C@@H](CC(C)C)C(=O)N[C@@H](Cc1c[nH]cn1)C(=O)N[C@@H](C)C(=O)NCC(=O)N[C@@H](CCCCN)C(=O)N[C@H](C(=O)NCC(=O)N[C@@H](CO)C(=O)N[C@@H](CO)C(=O)NCC(=O)N1CCC[C@H]1C(=O)N[C@@H](CC(C)C)C(=O)N[C@@H](CCC(N)=O)C(=O)O)[C@@H](C)O [Ac-SW-F/A] (Ac-CFLHAGKTGSSGPLQ-OH),2100 ± 810,–,–
S100A10-AnxA2Nter fusion protein [S100A10(1–92)-ENLYFQGD linker-AnxA2 peptide (1–13)],–,–,Kd [2]: 460 µM
CC(=O)N[C@@H](CS)C(=O)N[C@@H](Cc1ccccc1)C(=O)N[C@@H](CC(C)C)C(=O)N[C@@H](Cc1c[nH]cn1)C(=O)N[C@@H](Cc1ccccc1)C(=O)NCC(=O)N[C@@H](CCCCN)C(=O)N[C@@H](CCC(=O)O)C(=O)NCC(=O)N[C@@H](CCC(=O)O)C(=O)N[C@@H](CO)C(=O)NCC(=O)N1CCC[C@H]1C(=O)N[C@@H](CC(C)C)C(=O)N[C@@H](CCC(N)=O)C(=O)O [Ac-SW-TS/EE] (Ac-CFLHFGKEGESGPLQ-OH),3530 ± 1200,–,–
453-HFGKTGSSGPLQ-464 [^15N-SW-12],–,–,chemical shift perturbation of peptide on titration with AnxA2 [3]: no chemical shift perturbation
Ac-CFLHAGKTGSSGPLQ [Ac-SW-F/A],–,2100,–
Ac-CFLHFGKEGSSGPLQ [Ac-SW-T/E],–,2330,–
"Ac-CFLHFGKTGRASDQR [Ac-LW, CEACAM1 long form 15 amino acid peptide]",–,1220,–
Ac-CFLHFGKTGESGPLQ [Ac-SW-S/E],–,1580,–
Ac-CFLHFGKEGESGPLQ [Ac-SW-TS/EE],–,3530,–
"Ac-CFLHFGKTGSSGPLQ [Ac-SW, CEACAM1 short form 15 amino acid peptide]",–,880,stoichiometry N ([4]; scale: peptides per S100A10-AnxA2Nter fusion dimer): 2
{DOTA}-GFLHFGKTGSSGPLQ (also: N-terminal DOTA chelated with Y3+) [Y-DOTA-SW],–,1070,–
